In ChEMBL document CHEMBL3576866, “Discovery of a Cyclic Boronic Acid β-Lactamase Inhibitor (RPX7009) with Utility vs Class A Serine Carbapenemases” (J Med Chem, 2015):

What was measured:
[1] = molecular target: T1, Beta-lactamase SHV-1 (Klebsiella pneumoniae) (UniProt P0AD64); assay: Inhibition of Klebsiella pneumoniae KP1082 SHV-1 assessed as meropenem MIC at 4 ug/ml by broth microdilution method
T1 sequence (whole entry): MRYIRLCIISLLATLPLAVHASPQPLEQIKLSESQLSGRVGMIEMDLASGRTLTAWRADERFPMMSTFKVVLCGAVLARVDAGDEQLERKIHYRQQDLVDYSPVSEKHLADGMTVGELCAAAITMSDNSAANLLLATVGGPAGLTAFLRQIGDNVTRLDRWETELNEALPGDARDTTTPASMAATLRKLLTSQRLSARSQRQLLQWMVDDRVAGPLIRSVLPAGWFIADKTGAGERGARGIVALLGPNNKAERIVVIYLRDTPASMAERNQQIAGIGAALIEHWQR
How it was run: (§1)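 CLSI broth microdilution (M07-A9, 2012) MIC of the carbapenem against clinical serine carbapenemase-producing strain, tested alone and with the inhibitor held at a fixed 4 μg/mL.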

Klebsiella pneumoniae [2] = assay: Inhibition of Klebsiella pneumoniae KP1004 KPC-2 assessed as meropenem MIC at 4 ug/ml by broth microdilution method; how it was run: as §1
[3] = molecular target: Carbapenem-hydrolyzing beta-lactamase KPC (Klebsiella oxytoca) (UniProt Q848S6); assay: Inhibition of Klebsiella oxytoca KX1017 KPC-2 assessed as meropenem MIC at 4 ug/ml by broth microdilution method; how it was run: as §1
[4] = molecular target: Carbapenem-hydrolyzing beta-lactamase KPC (Klebsiella oxytoca) (UniProt Q848S6); assay: Inhibition of Klebsiella oxytoca KX1019 KPC-2 assessed as meropenem MIC at 4 ug/ml by broth microdilution method; how it was run: as §1
Klebsiella pneumoniae [5] = assay: Inhibition of Klebsiella pneumoniae KP1087 SHV-11 assessed as meropenem MIC at 4 ug/ml by broth microdilution method; how it was run: as §1
Prothrombin = Prothrombin (Homo sapiens, UniProt P00734); assay: Inhibition of thrombin (unknown origin) using Benz-FVR-AMC as substrate preincubated for 10 mins followed by substrate addition measured for 30 mins by spectrophotometric analysis
How it was run: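 Thrombin, from a commercial source, in 20 mM Tris-HCl, pH 8, 150 mM NaCl, 2.5 mM CaCl2. Preincubated with inhibitor at various concentrations for 10 min at 37 °C. Benz-FVR-AMC (listed at 10 μM) was then added and the signal monitored for 30 min. Rates were relative to untreated; IC50 is the concentration giving 50% inhibition.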

[6] = Inhibition of elastase (unknown origin) using Suc-AAPA-pNA as substrate preincubated for 10 mins followed by substrate addition measured for 30 mins by spectrophotometric analysis; design: species or system Homo sapiens
How it was run: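 Elastase from a commercial source in 25 mM Tris-HCl, pH 8.0. Inhibitor at various concentrations was preincubated 10 min at 37 °C. Suc-AAPA-pNA (listed at 50 μM) was added and absorbance followed for 30 min. Rates were relative to untreated; IC50 is the concentration giving 50% inhibition.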

[7] = Half life in rat at 300 mg/kg, iv administered as 0.5 hrs infusion by HPLC-MS method; format: ADME, organism-based; details: in vivo
[8] = Volume of distribution in rat at 300 mg/kg, iv administered as 0.5 hrs infusion by HPLC-MS method; format: ADME, organism-based; details: in vivo
[9] = Clearance in rat at 300 mg/kg, iv administered as 0.5 hrs infusion by HPLC-MS method; format: ADME, organism-based; details: in vivo
Klebsiella pneumoniae [10] = assay: In vivo inhibition of KPC in Klebsiella pneumoniae KP1074 in Swiss webster neutropenic mouse lung infection model assessed as biapenem deltalog10CFU in lung at 50 mg/kg, ip administered every 2 hrs starting at 2 hrs postinfection measured after 24 hrs; format: functional
[11] = Half life in human at 1 g administered as 3 hrs of infusion; format: ADME, organism-based; details: in vivo, iv
[12] = molecular target: Beta-lactamase (Enterobacter cloacae) (UniProt P05364); assay: Inhibition of Enterobacter cloacae ECL1002 AmpC assessed as cefepime MIC at 4 ug/ml by broth microdilution method
[13] = molecular target: T1, Beta-lactamase SHV-1 (Klebsiella pneumoniae); assay: Inhibition of Klebsiella pneumoniae KP1082 SHV-1 assessed as biapenem MIC at 4 ug/ml by broth microdilution method; how it was run: as §1
[14] = molecular target: T1, Beta-lactamase SHV-1 (Klebsiella pneumoniae); assay: Inhibition of Klebsiella pneumoniae KP1083 SHV-1 assessed as biapenem MIC at 4 ug/ml by broth microdilution method; how it was run: as §1
Klebsiella pneumoniae [15] = assay: Inhibition of Klebsiella pneumoniae KP1084 SHV-11 assessed as ertapenem MIC at 4 ug/ml by broth microdilution method; how it was run: as §1
Klebsiella pneumoniae [16] = assay: Inhibition of Klebsiella pneumoniae KP1087 KPC-2 assessed as ertapenem MIC at 4 ug/ml by broth microdilution method; how it was run: as §1
Klebsiella pneumoniae [17] = assay: Inhibition of Klebsiella pneumoniae KP1087 CTX-M-15 assessed as ertapenem MIC at 4 ug/ml by broth microdilution method; how it was run: as §1
[18] = molecular target: Carbapenem-hydrolyzing beta-lactamase KPC (Klebsiella oxytoca) (UniProt Q848S6); assay: Inhibition of Klebsiella oxytoca KX1019 KPC-2 assessed as ertapenem MIC at 4 ug/ml by broth microdilution method
Klebsiella pneumoniae [19] = assay: Inhibition of Klebsiella pneumoniae KP1004 SHV-11 assessed as imipenem MIC at 4 ug/ml by broth microdilution method; how it was run: as §1
Klebsiella pneumoniae [20] = assay: Inhibition of Klebsiella pneumoniae KP1008 KPC-2 assessed as imipenem MIC at 4 ug/ml by broth microdilution method; how it was run: as §1
[21] = molecular target: T1, Beta-lactamase SHV-1 (Klebsiella pneumoniae); assay: Inhibition of Klebsiella pneumoniae KP1083 SHV-1 assessed as imipenem MIC at 4 ug/ml by broth microdilution method
[22] = molecular target: Beta lactamase TEM-1 (Klebsiella pneumoniae) (UniProt Q7B899); assay: Inhibition of Klebsiella pneumoniae KP1084 TEM-1 assessed as imipenem MIC at 4 ug/ml by broth microdilution method
Klebsiella pneumoniae [23] = assay: Inhibition of Klebsiella pneumoniae KP1087 CTX-M-15 assessed as imipenem MIC at 4 ug/ml by broth microdilution method
[24] = molecular target: Class A carbapenemase KPC-2 (Escherichia coli) (UniProt A8DS27); assay: Inhibition of Escherichia coli EC1007 KPC-3 assessed as imipenem MIC at 4 ug/ml by broth microdilution method
[25] = molecular target: Carbapenem-hydrolyzing beta-lactamase KPC (Klebsiella oxytoca) (UniProt Q848S6); assay: Inhibition of Klebsiella oxytoca KX1019 KPC-2 assessed as imipenem MIC at 4 ug/ml by broth microdilution method
Klebsiella oxytoca = assay: Inhibition of Klebsiella oxytoca KX1017 OXA-2 assessed as imipenem MIC at 4 ug/ml by broth microdilution method
[26] = Inhibition of Escherichia coli recombinant KPC-2 assessed as substrate nitrocefin degradation preincubated for 10 mins followed by substrate addition measured every 10 secs for 10 mins by spectrophotometric analysis
How it was run: (§2)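 β-Lactamases purified from overexpressing recombinant E. coli. Enzyme preincubated with inhibitor at varying concentrations for 10 min at room temperature in 50 mM Na phosphate pH 7.0, 0.1 mg/mL BSA. Then 50 μM nitrocefin (final) added and cleavage read at 490 nm every 10 s for 10 min. Ki derived by the Waley method.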

[27] = Inhibition of Escherichia coli recombinant CMY-2 assessed as substrate nitrocefin degradation preincubated for 10 mins followed by substrate addition measured every 10 secs for 10 mins by spectrophotometric analysis; how it was run: as §2
Escherichia coli = assay: Inhibition of Escherichia coli EC1009 TEM-10 assessed as cefepime MIC at 4 ug/ml by broth microdilution method
How it was run: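 CLSI broth microdilution (M07-A9) against clinical strains expressing serine β-lactamases.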

SMILES: O=C(O)C[C@@H]1CC[C@H](NC(=O)Cc2cccs2)B(O)O1 [VABORBACTAM]
- MIC [1]: < 0.06 µg/mL
- MIC (Klebsiella pneumoniae [2]): ≤ 0.06 µg/mL
- MIC [3]: < 0.06 µg/mL
- MIC [4]: < 0.06 µg/mL
- MIC (Klebsiella pneumoniae [5]): 1 µg/mL
- IC50 (Prothrombin): > 1000 µM
- IC50 [6]: > 1000 µM
- half-life [7]: 15.6 min
- Vd [8]: 0.48 L/kg
- clearance [9]: 21 mL/min/kg
- deltalog10CFU (Klebsiella pneumoniae [10]): -2.19
- half-life [11]: 73.8 min
- MIC [12]: 0.5 µg/mL
- MIC [13]: < 0.06 µg/mL
- MIC [14]: < 0.06 µg/mL
- MIC (Klebsiella pneumoniae [15]): 4 µg/mL
- MIC (Klebsiella pneumoniae [16]): 2 µg/mL
- MIC (Klebsiella pneumoniae [17]): 2 µg/mL
- MIC [18]: 0.25 µg/mL
- MIC (Klebsiella pneumoniae [19]): ≤ 0.06 µg/mL
- MIC (Klebsiella pneumoniae [20]): ≤ 0.06 µg/mL
- MIC [21]: 0.13 µg/mL
- MIC [22]: 0.25 µg/mL
- MIC (Klebsiella pneumoniae [23]): 0.25 µg/mL
- MIC [24]: 0.13 µg/mL
- MIC [25]: 0.13 µg/mL
- MIC (Klebsiella oxytoca): 0.13 µg/mL
- Ki [26]: 0.069 µM
- Ki [27]: 0.099 µM
- MIC (Escherichia coli): 4 µg/mL
